Experiments:
[1] = molecular target: Ribosomal protein S6 kinase alpha-5 (Homo sapiens) (UniProt O75582); experiment: Inhibition of MSK1 at 10 uM
[2] = molecular target: Macrophage colony-stimulating factor 1 receptor (Homo sapiens) (UniProt P07333); experiment: Inhibition of CSF1R at 10 uM
[3] = molecular target: Ephrin type-B receptor 4 (Homo sapiens) (UniProt P54760); experiment: Inhibition of EPHB4 at 10 uM
[4] = molecular target: BDNF/NT-3 growth factors receptor (Homo sapiens) (UniProt Q16620); experiment: Inhibition of TRKB at 10 uM
Rattus norvegicus = experiment: Antiinflammatory activity in Lewis rat assessed as inhibition of LPS-induced TNFalpha release at 5 mg/kg administered before LPS challenge and measured after 4 hrs by ELISA; format: functional
Procedure, shortened: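 Rat LPS challenge. The compound was given at –4 h relative to LPS, at the dose in mg/kg shown for each line. Read-out is percent inhibition of TNFα.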

[5] = molecular target: Vascular endothelial growth factor receptor 1 (Homo sapiens) (UniProt P17948); experiment: Inhibition of FLT1 at 10 uM
[6] = molecular target: Serine/threonine-protein kinase mTOR (Homo sapiens) (UniProt P42345); experiment: Inhibition of mTOR at 10 uM
[7] = test system: Hepatocyte growth factor receptor (Homo sapiens), P08581 [M1250T]; experiment: Inhibition of MET M1250T (mutant) at 10 uM
[8] = molecular target: Serine/threonine-protein kinase SIK2 (Homo sapiens) (UniProt Q9H0K1); experiment: Inhibition of SNF1LK2 at 10 uM
[9] = molecular target: Cyclin-dependent kinase 1/cyclin B1 (Homo sapiens) (UniProt P06493+P14635); experiment: Inhibition of CDK1/cyclin B at 10 uM; format: protein-complex assay
[10] = molecular target: Casein kinase I isoform alpha (Homo sapiens) (UniProt P48729); experiment: Inhibition of CSNK1A1 at 10 uM
[11] = molecular target: Rhodopsin kinase GRK7 (Homo sapiens) (UniProt Q8WTQ7); experiment: Inhibition of GRK7 at 10 uM
[12] = molecular target: Dual specificity mitogen-activated protein kinase kinase 1 (Homo sapiens) (UniProt Q02750); experiment: Inhibition of MEK1 at 10 uM
[13] = molecular target: Tyrosine-protein kinase Fyn (Homo sapiens) (UniProt P06241); experiment: Inhibition of FYN at 10 uM
[14] = molecular target: Dual specificity protein kinase CLK3 (Homo sapiens) (UniProt P49761); experiment: Inhibition of CLK3 at 10 uM
[15] = molecular target: Tyrosine-protein kinase ABL1 (Homo sapiens) (UniProt P00519); experiment: Inhibition of ABL1 at 10 uM
[16] = molecular target: Serine/threonine-protein kinase Sgk3 (Homo sapiens) (UniProt Q96BR1); experiment: Inhibition of SGK3 at 10 uM
[17] = molecular target: Serine/threonine-protein kinase pim-2 (Homo sapiens) (UniProt Q9P1W9); experiment: Inhibition of PIM2 at 10 uM
[18] = molecular target: Calcium/calmodulin-dependent protein kinase type II subunit alpha (Homo sapiens) (UniProt Q9UQM7); experiment: Inhibition of CAMK2alpha at 10 uM
[19] = molecular target: Maternal embryonic leucine zipper kinase (Homo sapiens) (UniProt Q14680); experiment: Inhibition of MELK at 10 uM
[20] = molecular target: Dual specificity tyrosine-phosphorylation-regulated kinase 1B (Homo sapiens) (UniProt Q9Y463); experiment: Inhibition of DYRK1B at 10 uM
[21] = molecular target: Serine/threonine-protein kinase D2 (Homo sapiens) (UniProt Q9BZL6); experiment: Inhibition of PKD2 at 10 uM
[22] = molecular target: MAP/microtubule affinity-regulating kinase 3 (Homo sapiens) (UniProt P27448); experiment: Inhibition of MARK3 at 10 uM
[23] = molecular target: Tyrosine-protein kinase FRK (Homo sapiens) (UniProt P42685); experiment: Inhibition of FRK at 10 uM
[24] = molecular target: Activin receptor type-1B (Homo sapiens) (UniProt P36896); experiment: Inhibition of ALK4 at 10 uM
[25] = Inhibition of SRC N1 at 10 uM
[26] = molecular target: Fibroblast growth factor receptor 2 (Homo sapiens) (UniProt P21802); experiment: Inhibition of FGFR2 at 10 uM
[27] = molecular target: Mitogen-activated protein kinase 3 (Homo sapiens) (UniProt P27361); experiment: Inhibition of ERK1 at 10 uM
[28] = molecular target: Tyrosine-protein kinase Fgr (Homo sapiens) (UniProt P09769); experiment: Inhibition of FGR at 10 uM
[29] = molecular target: Dual specificity protein kinase CLK2 (Homo sapiens) (UniProt P49760); experiment: Inhibition of CLK2 at 10 uM
[30] = molecular target: Mitogen-activated protein kinase 14 (Homo sapiens, UniProt Q16539); experiment: Inhibition of p38alpha at 10 uM
[31] = test system: Receptor-type tyrosine-protein kinase FLT3 (Homo sapiens), P36888 [D835Y]; experiment: Inhibition of FLT3 D835Y (mutant) at 10 uM
[32] = molecular target: Serine/threonine-protein kinase 4 (Homo sapiens) (UniProt Q13043); experiment: Inhibition of MST1 at 10 uM
[33] = molecular target: Protein kinase C gamma type (Homo sapiens) (UniProt P05129); experiment: Inhibition of PKCgamma at 10 uM
[34] = molecular target: Cyclin-dependent kinase 5/CDK5 activator 1 (Homo sapiens) (UniProt Q00535+Q15078); experiment: Inhibition of CDK5/p35 at 10 uM; format: protein-complex assay
[35] = molecular target: Vascular endothelial growth factor receptor 3 (Homo sapiens) (UniProt P35916); experiment: Inhibition of FLT4 at 10 uM
[36] = molecular target: Protein-tyrosine kinase 6 (Homo sapiens) (UniProt Q13882); experiment: Inhibition of Brk at 10 uM
[37] = molecular target: Testis-specific serine/threonine-protein kinase 2 (Homo sapiens) (UniProt Q96PF2); experiment: Inhibition of TSSK2 at 10 uM
[38] = molecular target: Leukocyte tyrosine kinase receptor (Homo sapiens) (UniProt P29376); experiment: Inhibition of LTK at 10 uM
[39] = Inhibition of PKG2 at 10 uM
[40] = molecular target: ALK tyrosine kinase receptor (Homo sapiens) (UniProt Q9UM73); experiment: Inhibition of ALK at 10 uM
[41] = test system: Tyrosine-protein kinase ABL1 (Homo sapiens), P00519 [T315I]; experiment: Inhibition of ABL1 T315I (mutant) at 10 uM
[42] = molecular target: Dual specificity tyrosine-phosphorylation-regulated kinase 4 (Homo sapiens) (UniProt Q9NR20); experiment: Inhibition of DYRK4 at 10 uM
[43] = molecular target: Fibroblast growth factor receptor 1 (Homo sapiens) (UniProt P11362); experiment: Inhibition of FGFR1 at 10 uM
[44] = molecular target: Serine/threonine-protein kinase Chk1 (Homo sapiens) (UniProt O14757); experiment: Inhibition of CHK1 at 10 uM
[45] = molecular target: Death-associated protein kinase 3 (Homo sapiens) (UniProt O43293); experiment: Inhibition of ZIPK at 10 uM

Sequence of MAP/microtubule affinity-regulating kinase 3 (Homo sapiens) (P27448 whole entry, looked up): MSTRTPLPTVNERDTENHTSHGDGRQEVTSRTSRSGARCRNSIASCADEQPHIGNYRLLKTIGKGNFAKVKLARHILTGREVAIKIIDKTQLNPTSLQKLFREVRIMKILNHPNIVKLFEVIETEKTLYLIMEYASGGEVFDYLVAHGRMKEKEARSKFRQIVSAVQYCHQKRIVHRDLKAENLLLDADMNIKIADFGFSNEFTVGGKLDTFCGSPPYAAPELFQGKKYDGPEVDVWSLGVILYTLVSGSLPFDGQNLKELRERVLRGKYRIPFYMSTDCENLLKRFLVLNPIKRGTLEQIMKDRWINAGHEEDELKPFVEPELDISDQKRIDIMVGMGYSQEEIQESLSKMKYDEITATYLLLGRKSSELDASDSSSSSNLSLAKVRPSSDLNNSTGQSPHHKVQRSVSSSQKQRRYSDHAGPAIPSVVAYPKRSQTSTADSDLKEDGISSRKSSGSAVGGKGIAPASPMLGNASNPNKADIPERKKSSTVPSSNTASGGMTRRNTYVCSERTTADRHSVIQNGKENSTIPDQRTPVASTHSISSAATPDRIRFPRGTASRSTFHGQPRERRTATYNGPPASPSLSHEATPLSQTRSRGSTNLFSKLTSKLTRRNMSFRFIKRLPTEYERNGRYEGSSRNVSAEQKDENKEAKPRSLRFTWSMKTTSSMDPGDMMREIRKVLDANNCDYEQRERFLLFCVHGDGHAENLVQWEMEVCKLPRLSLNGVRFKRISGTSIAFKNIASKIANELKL
Sequence of BDNF/NT-3 growth factors receptor (Homo sapiens) (Q16620 32-822 limits assumed): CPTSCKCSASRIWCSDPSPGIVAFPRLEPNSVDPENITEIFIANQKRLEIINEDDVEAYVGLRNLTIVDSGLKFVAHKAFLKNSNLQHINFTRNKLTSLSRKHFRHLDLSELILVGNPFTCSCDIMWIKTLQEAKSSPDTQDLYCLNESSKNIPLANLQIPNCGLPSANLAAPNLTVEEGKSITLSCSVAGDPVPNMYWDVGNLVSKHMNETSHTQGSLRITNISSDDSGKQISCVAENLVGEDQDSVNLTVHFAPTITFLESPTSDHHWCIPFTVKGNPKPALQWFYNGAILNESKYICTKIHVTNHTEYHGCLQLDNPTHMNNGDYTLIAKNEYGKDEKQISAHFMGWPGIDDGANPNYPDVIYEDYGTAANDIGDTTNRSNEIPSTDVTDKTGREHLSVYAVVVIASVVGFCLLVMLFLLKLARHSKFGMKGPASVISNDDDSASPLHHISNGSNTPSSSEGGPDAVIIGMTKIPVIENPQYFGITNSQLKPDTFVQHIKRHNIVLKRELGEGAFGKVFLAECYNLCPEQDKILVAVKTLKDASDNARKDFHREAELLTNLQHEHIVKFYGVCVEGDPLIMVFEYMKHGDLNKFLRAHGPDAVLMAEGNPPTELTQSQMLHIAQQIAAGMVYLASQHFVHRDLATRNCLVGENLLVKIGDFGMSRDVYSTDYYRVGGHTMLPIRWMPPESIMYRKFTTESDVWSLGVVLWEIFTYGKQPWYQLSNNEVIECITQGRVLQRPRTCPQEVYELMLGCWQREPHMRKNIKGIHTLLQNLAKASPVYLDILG
Sequence of Ribosomal protein S6 kinase alpha-5 (Homo sapiens) (O75582 whole entry, looked up): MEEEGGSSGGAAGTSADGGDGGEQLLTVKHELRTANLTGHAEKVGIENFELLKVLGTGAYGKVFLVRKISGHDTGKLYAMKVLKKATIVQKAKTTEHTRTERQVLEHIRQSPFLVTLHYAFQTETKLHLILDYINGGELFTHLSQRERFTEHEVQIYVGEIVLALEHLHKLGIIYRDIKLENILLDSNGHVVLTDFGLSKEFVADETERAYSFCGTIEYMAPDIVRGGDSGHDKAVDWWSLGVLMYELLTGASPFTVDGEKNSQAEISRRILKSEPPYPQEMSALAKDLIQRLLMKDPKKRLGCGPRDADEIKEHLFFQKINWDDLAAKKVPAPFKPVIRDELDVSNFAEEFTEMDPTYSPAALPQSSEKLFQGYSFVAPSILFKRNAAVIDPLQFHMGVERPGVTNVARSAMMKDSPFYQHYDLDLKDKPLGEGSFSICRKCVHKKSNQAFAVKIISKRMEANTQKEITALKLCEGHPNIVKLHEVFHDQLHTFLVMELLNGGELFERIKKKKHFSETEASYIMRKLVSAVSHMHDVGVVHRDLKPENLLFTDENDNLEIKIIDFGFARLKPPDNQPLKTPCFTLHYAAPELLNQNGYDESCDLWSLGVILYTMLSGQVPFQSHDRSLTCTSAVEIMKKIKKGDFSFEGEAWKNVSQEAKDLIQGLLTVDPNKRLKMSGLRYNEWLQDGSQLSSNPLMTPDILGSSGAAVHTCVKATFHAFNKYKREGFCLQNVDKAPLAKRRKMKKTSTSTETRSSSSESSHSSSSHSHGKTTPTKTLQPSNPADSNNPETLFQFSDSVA
Sequence of Dual specificity mitogen-activated protein kinase kinase 1 (Homo sapiens) (Q02750 whole entry): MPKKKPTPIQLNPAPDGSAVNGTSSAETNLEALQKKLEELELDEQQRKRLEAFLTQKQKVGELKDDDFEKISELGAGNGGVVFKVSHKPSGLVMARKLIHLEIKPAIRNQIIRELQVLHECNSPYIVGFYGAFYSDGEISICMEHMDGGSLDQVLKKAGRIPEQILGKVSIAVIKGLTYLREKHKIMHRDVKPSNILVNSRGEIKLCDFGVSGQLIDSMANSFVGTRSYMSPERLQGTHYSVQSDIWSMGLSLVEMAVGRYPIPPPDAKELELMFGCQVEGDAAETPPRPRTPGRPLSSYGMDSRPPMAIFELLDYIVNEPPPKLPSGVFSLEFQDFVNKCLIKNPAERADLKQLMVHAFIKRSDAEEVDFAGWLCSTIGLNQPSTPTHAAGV
Sequence of ALK tyrosine kinase receptor (Homo sapiens) (Q9UM73 19-1620 limits assumed): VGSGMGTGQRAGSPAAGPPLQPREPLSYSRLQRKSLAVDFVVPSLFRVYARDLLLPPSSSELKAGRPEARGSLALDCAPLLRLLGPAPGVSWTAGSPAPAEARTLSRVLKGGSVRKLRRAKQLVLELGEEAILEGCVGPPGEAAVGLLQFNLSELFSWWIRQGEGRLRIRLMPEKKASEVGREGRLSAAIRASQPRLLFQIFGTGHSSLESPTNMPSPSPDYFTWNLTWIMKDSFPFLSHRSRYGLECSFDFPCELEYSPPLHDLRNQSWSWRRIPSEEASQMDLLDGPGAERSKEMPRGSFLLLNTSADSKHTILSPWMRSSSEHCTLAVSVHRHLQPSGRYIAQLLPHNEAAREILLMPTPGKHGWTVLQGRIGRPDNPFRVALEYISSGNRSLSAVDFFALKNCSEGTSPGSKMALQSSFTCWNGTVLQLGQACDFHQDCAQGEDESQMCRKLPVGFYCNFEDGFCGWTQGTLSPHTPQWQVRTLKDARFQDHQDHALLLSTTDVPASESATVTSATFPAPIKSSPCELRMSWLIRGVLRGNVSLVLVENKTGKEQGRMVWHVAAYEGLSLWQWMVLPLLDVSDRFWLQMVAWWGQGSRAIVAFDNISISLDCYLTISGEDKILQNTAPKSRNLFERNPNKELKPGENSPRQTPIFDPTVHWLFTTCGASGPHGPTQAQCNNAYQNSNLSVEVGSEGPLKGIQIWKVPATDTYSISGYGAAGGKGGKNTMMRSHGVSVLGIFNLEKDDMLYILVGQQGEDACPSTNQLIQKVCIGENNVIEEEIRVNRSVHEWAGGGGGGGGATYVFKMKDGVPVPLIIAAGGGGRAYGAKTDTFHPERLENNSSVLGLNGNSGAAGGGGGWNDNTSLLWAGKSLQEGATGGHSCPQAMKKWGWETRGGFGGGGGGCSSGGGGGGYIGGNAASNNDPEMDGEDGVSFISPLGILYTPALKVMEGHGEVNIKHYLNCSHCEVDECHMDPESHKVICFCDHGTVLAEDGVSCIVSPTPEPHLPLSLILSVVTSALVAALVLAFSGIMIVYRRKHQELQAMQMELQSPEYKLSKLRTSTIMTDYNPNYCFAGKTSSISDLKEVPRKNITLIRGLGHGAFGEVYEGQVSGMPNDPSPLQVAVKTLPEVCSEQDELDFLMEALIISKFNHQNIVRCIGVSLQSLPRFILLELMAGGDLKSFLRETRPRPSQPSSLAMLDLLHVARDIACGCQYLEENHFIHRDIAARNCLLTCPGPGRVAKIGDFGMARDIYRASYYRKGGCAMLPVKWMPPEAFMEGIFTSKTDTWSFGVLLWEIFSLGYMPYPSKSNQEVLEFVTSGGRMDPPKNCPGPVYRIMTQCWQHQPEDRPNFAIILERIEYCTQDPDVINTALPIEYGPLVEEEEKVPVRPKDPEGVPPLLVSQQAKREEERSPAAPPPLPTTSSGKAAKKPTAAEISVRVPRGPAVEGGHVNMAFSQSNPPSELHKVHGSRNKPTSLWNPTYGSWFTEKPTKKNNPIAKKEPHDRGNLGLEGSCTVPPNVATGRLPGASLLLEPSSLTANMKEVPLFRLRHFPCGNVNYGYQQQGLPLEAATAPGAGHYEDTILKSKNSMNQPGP
Sequence of Cyclin-dependent kinase 1/cyclin B1 (Homo sapiens) (P06493 whole entry, looked up, canonical isoform): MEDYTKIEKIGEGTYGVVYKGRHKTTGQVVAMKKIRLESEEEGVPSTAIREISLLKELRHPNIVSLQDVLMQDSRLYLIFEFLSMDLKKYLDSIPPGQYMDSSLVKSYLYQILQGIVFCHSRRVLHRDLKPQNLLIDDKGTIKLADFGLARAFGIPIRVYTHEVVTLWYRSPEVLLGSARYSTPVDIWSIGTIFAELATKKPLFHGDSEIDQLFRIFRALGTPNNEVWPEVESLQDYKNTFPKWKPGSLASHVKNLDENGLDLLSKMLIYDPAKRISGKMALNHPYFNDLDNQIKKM
Sequence of Cyclin-dependent kinase 1/cyclin B1 (Homo sapiens) (P14635 whole entry, looked up, canonical isoform): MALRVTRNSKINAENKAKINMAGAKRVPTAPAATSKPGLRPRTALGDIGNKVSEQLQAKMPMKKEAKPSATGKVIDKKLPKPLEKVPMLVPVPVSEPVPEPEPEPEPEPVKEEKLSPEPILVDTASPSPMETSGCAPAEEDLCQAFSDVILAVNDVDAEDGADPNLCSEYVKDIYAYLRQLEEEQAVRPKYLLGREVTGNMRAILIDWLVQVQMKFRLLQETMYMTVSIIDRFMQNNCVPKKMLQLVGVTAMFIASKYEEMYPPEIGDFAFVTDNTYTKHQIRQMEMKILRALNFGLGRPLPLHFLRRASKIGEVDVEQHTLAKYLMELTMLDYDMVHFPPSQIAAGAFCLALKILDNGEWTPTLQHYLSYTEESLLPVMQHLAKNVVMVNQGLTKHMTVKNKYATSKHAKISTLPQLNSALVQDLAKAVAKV

## Cc1cc(OCc2ccc(F)cc2F)c(Br)c(=O)n1Cc1ccc(CN(C)C)cc1
[1]
  inhibition: < 50%
[2]
  inhibition: < 50%
[3]
  inhibition: < 50%
[4]
  inhibition: < 50%
Rattus norvegicus
  inhibition in vivo at 5 mg/kg: 87%
[5]
  inhibition: < 50%
[6]
  inhibition: < 50%
[7]
  inhibition: < 50%
[8]
  inhibition: < 50%
[9]
  inhibition: < 50%
[10]
  inhibition: < 50%
[11]
  inhibition: < 50%
[12]
  inhibition: < 50%
[13]
  inhibition: < 50%
[14]
  inhibition: < 50%
[15]
  inhibition: < 50%
[16]
  inhibition: < 50%
[17]
  inhibition: < 50%
[18]
  inhibition: < 50%
[19]
  inhibition: < 50%
[20]
  inhibition: < 50%
[21]
  inhibition: < 50%
[22]
  inhibition: < 50%
[23]
  inhibition: < 50%
[24]
  inhibition: < 50%
[25]
  inhibition: < 50%
[26]
  inhibition: < 50%
[27]
  inhibition: < 50%
[28]
  inhibition: < 50%
[29]
  inhibition: < 50%
[30]
  inhibition: 100%
[31]
  inhibition: < 50%
[32]
  inhibition: < 50%
[33]
  inhibition: < 50%
[34]
  inhibition: < 50%
[35]
  inhibition: < 50%
[36]
  inhibition: < 50%
[37]
  inhibition: < 50%
[38]
  inhibition: < 50%
[39]
  inhibition: < 50%
[40]
  inhibition: < 50%
[41]
  inhibition: < 50%
[42]
  inhibition: < 50%
[43]
  inhibition: < 50%
[44]
  inhibition: < 50%
[45]
  inhibition: < 50%
